Results as given in ChEMBL document CHEMBL1137220, “2-(2-(dimethylaminomethyl)phenoxy)-5-iodophenylamine: an improved serotonin transporter imaging agent” (J Med Chem, 2004).
Values joined by “and” are separate entries in the source; they are usually repeats but may differ in a detail not shown here. Equal values may be shown once.

Key:
[1] = Regional brain distribution in rat cortex was determined after 6 hours of intravenous administration of the compound; [125I]- is used as radioactive isotope; type: ADME; conditions: in vivo
Method in brief: (§1)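 Rats, three per group, injected with 10 μCi tracer in 0.2 mL saline via the femoral vein under ether anesthesia and killed by cardiac excision at the stated time. Cortex (frontal plus occipital), striatum, hippocampus, cerebellum and hypothalamus were dissected, weighed and gamma-counted. Values are % dose/g, calculated by comparison with counts of a 100-fold diluted aliquot of the injected dose.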

[2] = Regional brain distribution in rat cortex was determined after 24-hours of intravenous administration of the compound; [125I]- is used as radioactive isotope; type: ADME; conditions: in vivo; method in brief: as §1
[3] = Distribution ratio in striatum and cerebellum was determined after 60 min of intravenous administration of the compound; [125I]- is used as radioactive isotope; type: ADME, tissue-based; conditions: rat, 1 h
Method in brief: (§2)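 Rats, three per group, given 10 μCi tracer in 0.2 mL saline into the femoral vein under ether anesthesia, then killed by cardiac excision at the stated time. Brain regions were dissected, weighed and counted. Percent dose/g was calculated against a 1% diluted aliquot of the injected dose. The ratio is (region − cerebellum)/cerebellum on a % dose/g basis, with cerebellum as background.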

[4] = Regional brain distribution in rat striatum was determined after 60 min of intravenous administration of the compound; [125I]- is used as radioactive isotope; type: ADME, tissue-based; conditions: in vivo, 1 h; method in brief: as §1
[5] = Distribution ratio in striatum and cerebellum was determined after 2 min of intravenous administration of the compound; [125I]- is used as radioactive isotope; type: ADME, tissue-based; conditions: rat; method in brief: as §2
[6] = Distribution ratio in hypothalamus and cerebellum was determined after 6 hours of intravenous administration of the compound; [125I]- is used as radioactive isotope; type: ADME, tissue-based; conditions: rat; method in brief: as §2
[7] = Regional brain distribution in rat cerebellum was determined after 240 min of intravenous administration of the compound; [125I]- is used as radioactive isotope; type: ADME, tissue-based; conditions: in vivo, 4 h; method in brief: as §1
[8] = Distribution ratio in cortex and cerebellum was determined after 11 hrs of intravenous administration of the compound; [125I]- is used as radioactive isotope; type: ADME, tissue-based; conditions: rat
Method in brief: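 After femoral-vein injection of 10 μCi [¹²⁵I] tracer in 0.2 mL saline under ether anaesthesia (three rats per group), brain regions were dissected, weighed and counted: cortex (frontal plus occipital), hippocampus, hypothalamus and cerebellum. %dose/g was calculated against a diluted injected-dose standard. Ratio = (region − cerebellum)/cerebellum on a %dose/g basis, with cerebellum as the background region.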

[9] = Regional brain distribution in rat cerebellum was determined after 2 min of intravenous administration of the compound; [125I]- is used as radioactive isotope; type: ADME, tissue-based; conditions: in vivo; method in brief: as §1
[10] = Regional brain distribution in rat cerebellum was determined after 60 min of intravenous administration of the compound; [125I]- is used as radioactive isotope; type: ADME, tissue-based; conditions: in vivo, 1 h; method in brief: as §1
[11] = Regional brain distribution in rat striatum was determined after 11 hours of intravenous administration of the compound; [125I]- is used as radioactive isotope; type: ADME, tissue-based; conditions: in vivo; method in brief: as §1
[12] = Regional brain distribution in rat hypothalamus was determined after 60 min of intravenous administration of the compound; [125I]- is used as radioactive isotope; type: ADME, tissue-based; conditions: in vivo, 1 h; method in brief: as §1
[13] = Regional brain distribution in rat hippocampus was determined after 11 hours of intravenous administration of the compound; [125I]- is used as radioactive isotope; type: ADME, tissue-based; conditions: in vivo; method in brief: as §1
[14] = Regional brain distribution in rat hippocampus was determined after 24 hours of intravenous administration of the compound; [125I]- is used as radioactive isotope; type: ADME, tissue-based; conditions: in vivo; method in brief: as §1
[15] = Biodistribution in rat lung was determined after 2 min of intravenous administration of the compound; [125I]- is used as radioactive isotope; type: ADME, organism-based; conditions: in vivo
Method in brief: (§3)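 Rats under ether anesthesia, three per group, received 10 μCi tracer in 0.2 mL saline into the femoral vein. They were killed by cardiac excision under ether at each time point. Organs were removed, weighed and counted. Percent dose per organ was calculated against a 1%-of-injected-dose standard counted at the same time.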

[16] = Biodistribution in rat heart was determined after 2 min of intravenous administration of the compound; [125I]- is used as radioactive isotope; type: ADME, organism-based; conditions: in vivo; method in brief: as §3
[17] = Biodistribution in rat skin was determined after 30 min of intravenous administration of the compound; [125I]- is used as radioactive isotope; type: ADME, organism-based, Zone of skin; conditions: in vivo, 0.5 h
Method in brief: (§4)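 Rats, three per group, under ether anaesthesia, received 10 μCi of [¹²⁵I]-labelled tracer in 0.2 mL saline into the femoral vein. They were killed by cardiac excision under ether at each time point. Organs were removed, weighed and counted. Percent dose per organ was calculated against counts of a 1% aliquot of the injected dose (100-fold diluted) counted at the same time.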

[18] = Biodistribution in rat blood was determined after 60 min of intravenous administration of the compound; [125I]- is used as radioactive isotope; type: ADME, organism-based; conditions: in vivo, 1 h; method in brief: as §3
[19] = Biodistribution in rat thyroid was determined after 120 min of intravenous administration of the compound; [125I]- is used as radioactive isotope; type: ADME, organism-based, Thyroid gland; conditions: in vivo, 2 h; method in brief: as §4
[20] = Biodistribution in rat thyroid was determined after 11 hours of intravenous administration of the compound; [125I]- is used as radioactive isotope; type: ADME, organism-based, Thyroid gland; conditions: in vivo; method in brief: as §4
[21] = Biodistribution in rat lung was determined after 6 hours of intravenous administration of the compound; [125I]- is used as radioactive isotope; type: ADME, organism-based; conditions: in vivo; method in brief: as §3
[22] = Biodistribution in rat brain was determined after 120 min of intravenous administration of the compound; [125I]- is used as radioactive isotope; type: ADME, organism-based; conditions: in vivo, 2 h; method in brief: as §3
[23] = Biodistribution in rat kidney was determined after 30 min of intravenous administration of the compound; [125I]- is used as radioactive isotope; type: ADME, organism-based; conditions: in vivo, 0.5 h; method in brief: as §3
[24] = Biodistribution in rat skin was determined after 11 hours of intravenous administration of the compound; [125I]- is used as radioactive isotope; type: ADME, organism-based, Zone of skin; conditions: in vivo; method in brief: as §4
[25] = Biodistribution in rat skin was determined after 24 hours of intravenous administration of the compound; [125I]- is used as radioactive isotope; type: ADME, organism-based, Zone of skin; conditions: in vivo; method in brief: as §4
[26] = Biodistribution in rat spleen was determined after 30 min of intravenous administration of the compound; [125I]- is used as radioactive isotope; type: ADME, organism-based; conditions: in vivo, 0.5 h; method in brief: as §4
[27] = Biodistribution in rat spleen was determined after 6 hours of intravenous administration of the compound; [125I]- is used as radioactive isotope; type: ADME, organism-based; conditions: in vivo; method in brief: as §4
[28] = Biodistribution in rat liver was determined after 240 min of intravenous administration of the compound; [125I]- is used as radioactive isotope; type: ADME, organism-based; conditions: in vivo, 4 h; method in brief: as §3
[29] = Biodistribution in rat lung was determined after 24 hours of intravenous administration of the compound; [125I]- is used as radioactive isotope; type: ADME, organism-based; conditions: in vivo; method in brief: as §3
[30] = Biodistribution in rat heart was determined after 24 hours of intravenous administration of the compound; [125I]- is used as radioactive isotope; type: ADME, organism-based; conditions: in vivo; method in brief: as §3
[31] = Biodistribution in rat kidney was determined after 6 hours of intravenous administration of the compound; [125I]- is used as radioactive isotope; type: ADME, organism-based; conditions: in vivo; method in brief: as §3
[32] = Biodistribution in rat muscle was determined after 240 min of intravenous administration of the compound; [125I]- is used as radioactive isotope; type: ADME, organism-based, Muscle tissue; conditions: in vivo, 4 h; method in brief: as §4
[33] = Biodistribution in rat muscle was determined after 6 hours of intravenous administration of the compound; [125I]- is used as radioactive isotope; type: ADME, organism-based, Muscle tissue; conditions: in vivo; method in brief: as §4
[34] = Biodistribution in rat thyroid was determined after 60 min of intravenous administration of the compound; [125I]- is used as radioactive isotope; type: ADME, organism-based, Thyroid gland; conditions: in vivo, 1 h; method in brief: as §4

CN(C)Cc1ccccc1Oc1ccc(I)cc1N
Dose/g [1]: 0.04% | Dose/g [2]: 0.004% | Dose/g [3]: 1.51% | Dose/g [4]: 1.02% | Dose/g [5]: 0.01% | Dose/g [6]: 2.64% | Dose/g [7]: 0.06% | Dose/g [8]: 0% | Dose/g [9]: 0.79% and 0.64% | Dose/g [10]: 0.41% | Dose/g [11]: 0.01% | Dose/g [12]: 1.18% | Dose/g [13]: 0.01% | Dose/g [14]: 0.004% | Dose [15]: 17.2% | Dose [16]: 1.51% | Dose [17]: 11.3% | Dose [18]: 3.89% | Dose [19]: 0.96% | Dose [20]: 5.15% | Dose [21]: 0.25% | Dose [22]: 1.08% | Dose [23]: 2.67% | Dose [24]: 10.9% | Dose [25]: 4.02% | Dose [26]: 0.84% | Dose [27]: 0.11% and 0.05% | Dose [28]: 3.52% | Dose [29]: 0.04% | Dose [30]: 0.02% | Dose [31]: 0.55% | Dose [32]: 6.27% | Dose [33]: 5.01% | Dose [34]: 0.41%
